The text below walks through data of ChEMBL document CHEMBL1147231, “Cytotoxic and antimalarial beta-carboline alkaloids from the roots of Eurycoma longifolia” (J Nat Prod, 2003).

In one experiment the test system is A549. In words: Cytotoxicity against human A549 cells by SRB assay. The experiment is classed as functional. The note with it: for EC50: Homo sapiens, A549, read-out: ED50 (the source's name). The method, boiled down: (§1)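 Sulforhodamine B assay on human lung (A549) and breast (MCF-7) cancer cell lines; ED50 taken as the compound concentration giving 50% reduction in absorbance at 562 nm relative to untreated cells.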
In general terms: In SRB staining, fixed cells bind dye roughly in proportion to their protein.

The subject of another experiment is MCF7. In words: Cytotoxicity against human MCF7 cells by SRB assay. The experiment is classed as functional. The note with it: for EC50: Homo sapiens, MCF7, read-out: ED50 (the source's name). The method, boiled down:
as §1

Experiment [1] has as its system Plasmodium falciparum. In words: Antimalarial activity against Plasmodium falciparum W2. The class given is functional, organism-based. In outline:
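In vitro drug susceptibility measured by parasite incorporation of radiolabeled hypoxanthine (modified Desjardins method); mefloquine and chloroquine run in parallel as positive controls.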

Experiment [2] deals with Plasmodium falciparum. In words: Antimalarial activity against Plasmodium falciparum D6. The class given is functional, organism-based. In outline: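 Drug susceptibility in vitro by modified Desjardins method with Milhous modifications. Read-out is parasite incorporation of radiolabelled hypoxanthine. Mefloquine and chloroquine were run in parallel as positive controls.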

Each structure is given as a SMILES string. ≈ marks a conversion by molar mass, not a printed value. Calls of active or inactive are those of the source. No cut-off for these calls is given here.

The IC50 is the concentration that gives 50% inhibition. Higher therefore signals weaker potency in that assay.

For the compound `COc1ccc2c3cc[n+]([O-])c4ccc(=O)n(c2c1)c34`, the EC50 in the experiment with A549 was found to be 18.5 µg/mL (≈ 69.5 µM); with MCF7 it was 18.9 µg/mL (≈ 71 µM).

For `O=C(O)CCc1nccc2c1[nH]c1ccccc12`, the outcome in the experiment with A549 was inactive. Moreover, in the experiment with MCF7, the “inhibition (INH)” value was 8% and the EC50 was more than 20 µg/mL.

`O=c1ccc2nccc3c4ccc(O)cc4n1c23`: the EC50 in the experiment with A549 worked out at 10 µg/mL (≈ 42.3 µM); with MCF7, 19.6 µg/mL (≈ 83 µM). For the same compound, the concentration for half-maximal inhibition (IC50) in the experiment with Plasmodium falciparum [1] was 2.34 µg/mL (≈ 9.89 µM).

As for `COc1ccc2c(c1)[nH]c1c(CCC(=O)O)nccc12`, in the experiment with A549, the “inhibition (INH)” value amounted to 7% and the EC50 is more than 20 µg/mL. In addition, in the experiment with MCF7, the “inhibition (INH)” value worked out at 15% and the EC50 is more than 20 µg/mL.

As to `O=c1ccc2nccc3c4ccccc4n1c23` [CANTHIN-6-ONE], the EC50 with A549 was 3.6 µg/mL (≈ 16.3 µM); with MCF7, 7.3 µg/mL (≈ 33.1 µM). Moreover, the 50% inhibitory concentration (IC50) in the experiment on Plasmodium falciparum [1] was determined as 2.24 µg/mL (≈ 10.2 µM).

Consider `COc1ccc2c3ccnc4ccc(=O)n(c2c1)c43`, for which, in the experiment with A549, the “inhibition (INH)” value turned out to be 55% and the EC50 was less than 2.5 µg/mL. The EC50 in the experiment on MCF7 came out at 4.5 µg/mL (≈ 18 µM).

Regarding `COc1c(O)c2nccc3c4ccccc4n(c1=O)c23` [PICRASIDINE Q], the EC50 in the experiment with A549 amounted to 16.2 µg/mL (≈ 60.8 µM); in the experiment with MCF7, 18.1 µg/mL (≈ 68 µM). Also, the concentration for half-maximal inhibition (IC50) in the experiment on Plasmodium falciparum [1] was 3.52 µg/mL (≈ 13.2 µM); in the experiment with Plasmodium falciparum [2] it was 2.96 µg/mL (≈ 11.1 µM).
